# PMC5884014 (Neoplasia (New York, N.Y.), 2017)
# Tests used:
# FHC = experiment: Cytotoxicity assay; format: cell-based, human; details: 72 h
# HCT116 = experiment: Cytotoxicity assay; format: cell-based, human
# RKO = experiment: Cytotoxicity assay; format: cell-based, human; details: 72 h
# LS174T = experiment: Cytotoxicity assay; format: cell-based, human; details: 72 h
# LoVo = experiment: Cytotoxicity assay; format: cell-based, human; details: 72 h
# Colo205 = experiment: Cytotoxicity assay; format: cell-based, human
# DLD-1 = experiment: Cytotoxicity assay; format: cell-based, human
# HT-29 = experiment: Cytotoxicity assay; format: cell-based, human
# SW620 = experiment: Cytotoxicity assay; format: cell-based, human
# RKO-E6 = experiment: Cytotoxicity assay; format: cell-based, human; details: RKO-E6 (p53-KO), 72 h
# H3347 = experiment: Cytotoxicity assay; format: cell-based, human; details: H3347, 72 h
# Caco-2 = experiment: Cytotoxicity assay; format: cell-based; details: Homo sapiens, Caco-2, 72 h
# [1] = Toxicology examination: serum biochemistry; format: in vivo; details: ICR mice, 5-FU 50 mg/kg i.p., SL-1 30, oxaliplatin 7.5, cisplatin 7.5 mg/kg i.v.
# CRC cell lines = experiment: Cytotoxicity, panel of CRC cell lines; format: cell-based; details: Homo sapiens, read-out: IC50 values in CRC cell lines
# [2] = system: pGL4-WT and pGL4-MT luciferase reporters in RKO cells; experiment: Luciferase reporter assay; format: cell-based, human; details: SL-1 for 2 h
# pEGFP-N1 plasmid DNA = experiment: Alkaline agarose gel shift assay; format: biochemical; details: 37°C, 2 h
# RKO cells [3] = experiment: Comet and modified comet assays; format: cell-based, human; details: 24 h, SL-1 0.75 μM, 5-FU […], alone or combined
# Procedure, shortened: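 RKO cells were exposed to the test compound and/or 5-FU for 24 h and then processed by comet assay. The read-out was tail moment, reported as means ± SD (n = 3) and compared by Student's t test. Synergy on tail moment was expressed as a combination index (CI).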
# RKO cells [4] = experiment: Annexin V staining assay; format: cell-based, human
# RKO xenografts = experiment: Anticancer activity in xenograft mouse model; format: in vivo, nude mice
# [5] = Toxicology examination: complete blood counts; format: in vivo; details: ICR mice, 5-FU 50 mg/kg i.p., SL-1 30, oxaliplatin 7.5, cisplatin 7.5 mg/kg i.v.
# [6] = Toxicology examination: histopathology of kidney and liver; format: in vivo; details: ICR mice
# [7] = system: breast carcinoma MX-1 xenografts; details: cited from earlier work
# [8] = FHC normal fetal colonic epithelial cells
compound,measurement,setting,value
"N.N.[Cl][Pt][Cl] [Cisplatin, cisplatin]",IC50,FHC; [8],21 ± 2.03 µM
same,IC50,"HCT116; HCT116 (p53-WT), 72 h",3.42 ± 0.36 µM
same,IC50,RKO; RKO (p53-WT),26.3 ± 3.28 µM
same,IC50,LS174T; LS174T (p53-WT),8.48 ± 2.74 µM
same,IC50,LoVo; LoVo (p53-WT),6.38 ± 2.18 µM
same,IC50,"Colo205; Colo205 (p53-WT), 72 h",11.1 ± 1.27 µM
same,IC50,"DLD-1; DLD-1 (p53-MT), 72 h",29.6 ± 6.42 µM
same,IC50,"HT-29; HT-29 (p53-MT), 72 h",5.99 ± 1.22 µM
same,IC50,"SW620; SW620 (p53-MT), 72 h",0.91 ± 0.27 µM
same,IC50,RKO-E6,24.8 ± 7.71 µM
same,IC50,H3347,12.2 ± 0.64 µM
"CCc1c2c(nc3ccc(OC(=O)N4CCC(N5CCCCC5)CC4)cc13)-c1cc3c(c(=O)n1C2)COC(=O)[C@]3(O)CC [Irinotecan, irinotecan]",IC50,"FHC; Homo sapiens, FHC",> 100 µM
same,IC50,"HCT116; Homo sapiens, HCT-116, 72 h",1.38 ± 0.49 µM
same,IC50,"RKO; Homo sapiens, RKO",2.63 ± 1.05 µM
same,IC50,"LS174T; Homo sapiens, LS174T",1.36 ± 0.33 µM
same,IC50,"LoVo; Homo sapiens, LoVo",9.69 ± 1.68 µM
same,IC50,"Colo205; Homo sapiens, COLO 205, 72 h",2.49 ± 0.48 µM
same,IC50,"DLD-1; Homo sapiens, DLD-1, 72 h",1.72 ± 0.35 µM
same,IC50,"HT-29; Homo sapiens, HT-29, 72 h",4.19 ± 0.29 µM
same,IC50,"SW620; Homo sapiens, SW-620, 72 h",0.32 ± 0.1 µM
same,IC50,Caco-2,21.3 ± 7.34 µM
same,IC50,H3347; Homo sapiens,2.93 ± 0.68 µM
"O=C1[O][Pt]2([NH][C@@H]3CCCC[C@H]3[NH]2)[O]C1=O [Oxaliplatin, oxaliplatin]",IC50,FHC; [8],19.7 ± 2.21 µM
same,IC50,"HCT116; HCT116 (p53-WT), 72 h",1.78 ± 0.11 µM
same,IC50,RKO; RKO (p53-WT),0.62 ± 0.02 µM
same,IC50,LS174T; LS174T (p53-WT),> 50 µM
same,IC50,LoVo; LoVo (p53-WT),1.65 ± 0.21 µM
same,IC50,"Colo205; Colo205 (p53-WT), 72 h",2.26 ± 0.78 µM
same,IC50,"DLD-1; DLD-1 (p53-MT), 72 h",1.62 ± 0.06 µM
same,IC50,"HT-29; HT-29 (p53-MT), 72 h",1.92 ± 0.81 µM
same,IC50,"SW620; SW620 (p53-MT), 72 h",7.62 ± 3.12 µM
same,IC50,RKO-E6,10.3 ± 3.39 µM
same,IC50,H3347,2.55 ± 0.73 µM
same,ALP,[1]; 2 days,498.33 ± 63.91 U/l
same,ALT,[1]; 2 days,28.00 ± 1.73 U/l
same,AST,[1]; 2 days,76.67 ± 16.47 U/l
same,BUN,[1]; 2 days,20.27 ± 3.32 mg/dL
same,CRE,[1]; 2 days,0.27 ± 0.06 mg/dL
same,GLU,[1]; 2 days,153.67 ± 88.22 mg/dL
same,ALP,[1]; 14 days,245.5 ± 35.07 U/l
same,BUN,[1]; 14 days,21.35 ± 5.07 mg/dL
same,CRE,[1]; 14 days,0.13 ± 0.05 mg/dL
same,GLU,[1]; 14 days,268.25 ± 61.43 mg/dL
same,GOT/AST,[1]; 14 days,47.25 ± 7.13 U/l
same,GPT/ALT,[1]; 14 days,29.50 ± 5.74 U/l
"Cc1cc(NNC(=O)Nc2ccc(N(CCCl)CCCl)cc2)c2cc3c(cc2n1)OCO3 [SL-1, N-{4-[Bis(2-chloroethyl)amino]phenyl}-2-(6-methyl[1,3]-dioxolo[4,5-g]quinolin-8-yl)-hydrazinecarboxamide]",IC50,"FHC; Homo sapiens, FHC",71.5 ± 8.36 µM
same,IC50,"HCT116; Homo sapiens, HCT-116, 72 h",0.34 ± 0.06 µM
same,IC50,"RKO; Homo sapiens, RKO",0.2 ± 0.08 µM
same,IC50,"LS174T; Homo sapiens, LS174T",4.55 ± 1.01 µM
same,IC50,"LoVo; Homo sapiens, LoVo",0.61 ± 0.03 µM
same,IC50,"Colo205; Homo sapiens, COLO 205, 72 h",0.46 ± 0.1 µM
same,IC50,"DLD-1; Homo sapiens, DLD-1, 72 h",0.36 ± 0.07 µM
same,IC50,"HT-29; Homo sapiens, HT-29, 72 h",0.53 ± 0.11 µM
same,IC50,"SW620; Homo sapiens, SW-620, 72 h",0.14 ± 0.06 µM
same,IC50,Caco-2,5.49 ± 3.07 µM
same,IC50,H3347; Homo sapiens,0.23 ± 0.03 µM
same,IC50,CRC cell lines,0.14 to 5.49 µM
same,"inhibition of luciferase reporter activity, pGL4-WT vs pGL4-MT",[2],inhibited the reporter activity of pGL4-WT more effectively than that of pGL4-MT
same,concentration that induced moderate levels of ICLs,pEGFP-N1 plasmid DNA,0.05 µM
same,tail moment,RKO cells [3],5.4 ± 0.8 μm
same,mode of cell death,RKO cells [4],primarily triggered apoptosis
same,tumor suppression,"RKO xenografts; RKO xenograft (Figure 6A), SL-1 30 mg/kg Q2D×7 i.v., oxaliplatin 7.5 mg/kg, 5-FU 50 mg/kg",61.8%
same,tumor growth suppression,"RKO xenografts; RKO xenograft, nude mice, day 29, SL-1 30 mg/kg i.v. every other day 7 times",approximately 65%
same,BASO,[5]; 2 days,0.00 ± 0.00 10^9/l
same,EO,[5]; 2 days,0.09 ± 0.03 10^9/l
same,HCT,[5]; 2 days,38.32 ± 3.18%
same,HGB,[5]; 2 days,12.34 ± 1.35 g/dL
same,LYMPH,[5]; 2 days,3.55 ± 0.98 10^9/l
same,MCH,[5]; 2 days,15.88 ± 0.48 pg
same,MCHC,[5]; 2 days,25.86 ± 1.72 g/dL
same,MCV,[5]; 2 days,58.18 ± 3.66 fL
same,MONO,[5]; 2 days,0.05 ± 0.03 10^9/l
same,NEUT,[5]; 2 days,0.54 ± 0.20 10^9/l
same,PLT,[5]; 2 days,1742.40 ± 273.56 10^9/l
same,RBC,[5]; 2 days,7.80 ± 1.03 10^12/l
same,WBC,[5]; 2 days,4.81 ± 1.00 10^9/l
same,BASO,[5]; 14 days,0.01 ± 0.01 10^9/l
same,EO,[5]; 14 days,0.13 ± 0.05 10^9/l
same,HCT,[5]; 14 days,46.28 ± 2.32%
same,HGB,[5]; 14 days,13.36 ± 0.74 g/dL
same,LYMPH,[5]; 14 days,4.17 ± 1.28 10^9/l
same,MCH,[5]; 14 days,15.58 ± 0.47 pg
same,MCHC,[5]; 14 days,28.84 ± 0.57 g/dL
same,MCV,[5]; 14 days,53.96 ± 1.92 fL
same,MONO,[5]; 14 days,0.12 ± 0.15 10^9/l
same,NEUT,[5]; 14 days,1.08 ± 0.36 10^9/l
same,PLT,[5]; 14 days,838.80 ± 57.98 10^9/l
same,RBC,[5]; 14 days,8.60 ± 0.68 10^12/l
same,WBC,[5]; 14 days,5.50 ± 1.64 10^9/l
same,ALP,[1]; 2 days,331.75 ± 27.94 U/l
same,ALT,[1]; 2 days,24.50 ± 2.17 U/l
same,AST,[1]; 2 days,49.00 ± 3.24 U/l
same,BUN,[1]; 2 days,23.05 ± 2.22 mg/dL
same,CRE,[1]; 2 days,0.20 ± 0.00 mg/dL
same,GLU,[1]; 2 days,466.50 ± 146.80 mg/dL
same,ALP,[1]; 14 days,231.00 ± 85.33 U/l
same,BUN,[1]; 14 days,20.05 ± 2.37 mg/dL
same,CRE,[1]; 14 days,0.17 ± 0.06 mg/dL
same,GLU,[1]; 14 days,219.75 ± 35.85 mg/dL
same,GOT/AST,[1]; 14 days,47.50 ± 1.29 U/l
same,GPT/ALT,[1]; 14 days,22.00 ± 8.04 U/l
same,liver histopathology,[6]; 2-day test,liver damage was insignificant
same,kidney histopathology,[6]; 2 days after single dose,insignificant morphological injury in the kidney
same,"histopathological examination, overall",[6]; SL-1 30 mg/kg i.v.,no obvious nephrotoxicity or hepatotoxicity
same,growth of breast carcinoma MX-1 xenografts,[7],complete tumor remission
